Reference: publication PMC7125423 (Archives of Pharmacal Research, 2020)
“And” between values parts separate entries of the source, which are not always exact repeats. Equal entries are not always repeated.

Tests used:
MDCK cells = test: Cell viability assay; format: cell-based, canine; conditions: 24 h, MTT
How it was run: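 Confluent MDCK cells (grown in DMEM with 10% FBS, penicillin and streptomycin, 5% CO2) were exposed to graded concentrations of test compound for 24 h. Viability was measured by MTT. The maximum non-toxic dose was taken from this assay and then used in the infection assays.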

[1] = test system: influenza virus A/Font Monmouth/47(H1N1, FM1); format: cell-based
[2] = target: influenza H1N1 virus neuraminidase (Influenza A virus, UniProt P03468); test: Neuraminidase inhibition screening assay; format: biochemical
Chain of influenza H1N1 virus neuraminidase (P03468 whole entry): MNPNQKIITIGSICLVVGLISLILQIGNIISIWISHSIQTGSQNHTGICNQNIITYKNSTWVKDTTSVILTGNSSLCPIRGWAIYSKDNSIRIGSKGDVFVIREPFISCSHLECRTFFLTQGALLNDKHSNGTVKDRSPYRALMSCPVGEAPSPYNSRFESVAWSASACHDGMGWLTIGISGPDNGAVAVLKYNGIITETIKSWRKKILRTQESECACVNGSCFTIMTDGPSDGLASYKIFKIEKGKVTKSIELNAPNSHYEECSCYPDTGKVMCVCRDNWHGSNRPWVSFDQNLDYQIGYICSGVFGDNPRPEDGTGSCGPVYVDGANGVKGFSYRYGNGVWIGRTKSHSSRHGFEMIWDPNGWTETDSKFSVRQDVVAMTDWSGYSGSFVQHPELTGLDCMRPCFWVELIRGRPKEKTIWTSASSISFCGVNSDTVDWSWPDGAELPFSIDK

IAV nucleoprotein (NP) = test: Indirect immunofluorescence of viral NP in H1N1-infected MDCK cells; format: cell-based, influenza virus A/Font Monmouth/47(H1N1, FM1); conditions: at MNTD, 8 h after infection, compared to virus group
How it was run: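 Confluent MDCK monolayers were infected with 100 μL of 100 TCID50 H1N1 for 2 h at 37 °C. Inoculum was removed and test compound was added at its maximum non-toxic dose in DMEM. At 8 h post-infection, cells were fixed in ice-cold acetone/methanol (40:60) for 15 min. Staining used mouse anti-NP monoclonal antibody (1:100 in PBS, 1 h), then Alexa Fluor 488 anti-mouse IgG (1:100, 1 h), with DAPI for nuclei; imaged by fluorescence microscopy.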

neuraminidase = format: cell-based, influenza virus A/Font Monmouth/47(H1N1, FM1)
[3] = Dose safety of curcumin in mice; format: in vivo; conditions: 100 mg/kg/day
IL-6 = test: Cytokine in lung homogenate of IAV-infected mice; format: in vivo; conditions: day 5 after infection; different doses (100, 50, 25 mg/kg/day)
How it was run: (§1)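 Female SPF NIH mice (13–15 g) were infected with mouse-adapted IAV A/Font Monmouth/47 (H1N1, FM1). Controls were normal and placebo (saline, 0.5% Tween 80) groups. On day 5 post-infection, lungs were homogenised and centrifuged (4000×g, 15 min, 4 °C), and supernatants were stored at −80 °C. Cytokines were measured by anti-mouse ELISA kits; n = 10; mean ± SD of 3 separate experiments.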

IFN-γ = test: Cytokine in lung homogenate of IAV-infected mice; format: in vivo; conditions: day 5 after infection; different doses (100, 50, 25 mg/kg/day)
How it was run: as §1

TNF-α = test: Cytokine in lung homogenate of IAV-infected mice; format: in vivo; conditions: day 5 after infection; different doses, except 25 mg/kg/day
How it was run: as §1

[4] = test system: influenza A/Font Monmouth/47(H1N1, FM1) virus; test: Survival experiments in IAV-infected mice; format: in vivo, NIH mice; conditions: 100, 50 and 25 mg/kg/day, pre-infection and post-infection, oral gavage, 2 LD50, vs placebo
[5] = test system: influenza A/Font Monmouth/47(H1N1, FM1) virus; set-up: species or system NIH mice; conditions: mouse, in vivo
[6] = IC50, NA activity inhibition assay

O=C(/C=C/c1ccc(O)cc1)CC(=O)/C=C/c1ccc(O)cc1 [Bisdemethoxycurcumin]
MNTD (maximum non-toxic dose) (MDCK cells): 20 µM | decrease of mRNA expression level of M gene [1]: about 2.13 fold | mRNA expression level of M gene [1]: 0.47 ± 0.11 µM | IC50 [2, 6]: 70.1 µM | viral NP localisation (immunofluorescence) (IAV nucleoprotein (NP)): a strong green fluorescent signal was observed in the cytoplasm | decrease of NA activity (neuraminidase): 2.45 fold | neuraminidase activity in cell supernatant (neuraminidase): 0.40 ± 0.01 mU/mL

COc1cc(/C=C/C(=O)CC(=O)/C=C/c2ccc(O)c(OC)c2)ccc1O [Curcumin-d6]
IC50 ([2]; NA activity inhibition assay): 18800 µM

[2H]C([2H])([2H])Oc1cc(/C=C/C(=O)CC(=O)/C=C/c2ccc(O)c(OC([2H])([2H])[2H])c2)ccc1O [Curcumin-d6]
pIC50 (expt.) ([2]; converted from IC50): 1.73

COc1cc(/C=C/C(=O)CC(=O)/C=C/c2ccc(O)c(OC)c2)ccc1O [Curcumin]
weight and clinical symptoms (dose safety) [3]: remained stable in weight and showed no significant clinical symptoms | IL-6 level in lung homogenate (IL-6): significantly attenuated the increases | IFN-γ level in lung homogenate (IFN-γ): significantly attenuated the increases | MNTD (maximum non-toxic dose) (MDCK cells): 25 µM | TNF-α level in lung homogenate (TNF-α): significantly attenuated the increases | decrease of mRNA expression level of M gene [1]: about 5.26 fold | mRNA expression level of M gene [1]: 0.19 ± 0.03 µM | IC50 [2, 6]: 450 µM | average survival time [4]: prolonged the average survival time | death protection rate [4]: promote the death protection rate significantly | viral NP localisation (immunofluorescence) (IAV nucleoprotein (NP)): less NP was observed in the cytoplasm | decrease of NA activity (neuraminidase): about 2.04 fold | neuraminidase activity in cell supernatant (neuraminidase): 0.48 ± 0.03 mU/mL | Lung index inhibition [5]: 22.42% and 23.6% and 35.75^** % | Lung pathological change degree [5]: 1.10 ± 0.39 and 0.92 ± 0.47 and 1.02 ± 0.55

COc1cc(/C=C/C(O)=C/C(=O)/C=C/c2ccc(O)cc2)ccc1O [Demethoxycurcumin]
IC50 [2, 6]: 200 µM

COc1cc(/C=C/C(=O)CC(=O)CCc2ccc(O)c(OC)c2)ccc1O [Dihydrocurcumin]
MNTD (maximum non-toxic dose) (MDCK cells): 20 µM | decrease of mRNA expression level of M gene [1]: ~1.20 fold | mRNA expression level of M gene [1]: 0.83 ± 0.09 µM | IC50 ([2]; NA activity inhibition assay): 219 µM | pIC50 (expt.) ([2]; converted from IC50): 3.66 | viral NP localisation (immunofluorescence) (IAV nucleoprotein (NP)): a strong green fluorescent signal was observed in the cytoplasm | decrease of NA activity (neuraminidase): ~1.81 fold | neuraminidase activity in cell supernatant (neuraminidase): 0.54 ± 0.02 mU/mL

COc1ccc(/C=C/C(=O)/C=C(O)/C=C/c2ccc(OC)c(OC)c2)cc1OC [Dimethylcurcumin]
IC50 [2, 6]: 1610 µM

COc1cc(CCC(=O)CC(O)CCc2ccc(O)c(OC)c2)ccc1O (centres unmarked) [Hexahydrocurcumin]
IC50 [2, 6]: 33700 µM | IC50 ([2]; pIC50 (expt.), converted from IC50): 33900 µM

COc1cc(CCC(O)CC(O)CCc2ccc(O)c(OC)c2)ccc1O (centres unmarked) [Octahydrocurcumin]
IC50 [2, 6]: 1530 µM

CCC(CC)O[C@@H]1C=C(C(=O)O)C[C@H](N)[C@H]1NC(C)=O [Oseltamivir carboxylate, reference compound]
decrease of mRNA expression level of M gene [1]: about 11.11 fold

NC(=O)c1ncn([C@@H]2O[C@H](CO)[C@@H](O)[C@H]2O)n1 [Ribavirin, reference compound]
Lung index [5]: 0.94 ± 0.29 | Lung index inhibition [5]: 43% | Lung pathological change degree [5]: 0.87 ± 0.52

COc1cc(CCC(=O)CC(=O)CCc2ccc(O)c(OC)c2)ccc1O [Tetrahydrocurcumin]
IC50 [2, 6]: 203 µM

Tetramethylcurcumin
MNTD (maximum non-toxic dose) (MDCK cells): 15 µM | decrease of mRNA expression level of M gene [1]: about 3.85 fold | mRNA expression level of M gene [1]: 0.26 ± 0.07 µM | IC50 ([2]; NA activity inhibition assay): 226 µM | pIC50 (expt.) ([2]; converted from IC50): 3.65 | viral NP localisation (immunofluorescence) (IAV nucleoprotein (NP)): less NP was observed in the cytoplasm | decrease of NA activity (neuraminidase): 2.65 fold | neuraminidase activity in cell supernatant (neuraminidase): 0.37 ± 0.06 mU/mL
